Source: PubChem BioAssay (several laboratories)
ALR inh: inhibitors of human ALR sulfhydryl oxidase, primary screen, biochemical, H2O2 detection, HRP-luminol luminescence, single point. inhibition, % (concentration not given with the values). 290,000 tested, 3.8% active. FAD-linked sulfhydryl oxidase ALR (Homo sapiens), P55789. purified ALR, DTT oxidation. AID 485317, 2010;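 active means mean replicate inhibition above about 79%, with every replicate also reaching it, limit read from the data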
DSG3 Ab inh: inhibitors of pemphigus antibody binding to DSG3, primary screen, biochemical, bead-based, flow cytometry, scFv-GFP; Desmoglein-3 (Homo sapiens), P32926; DSG3-coupled beads, scFv-anti-DSG3-GFP binding; stronger effect = lower value; binding (percent of control), % at 10 µM; 310,000 tested, 0.48% active; AID 588358, 2011;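 active means binding more than 3 SD below its plate's average and above zero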;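 further: hits lower antibody fragment binding to DSG3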
Target sequence (P32926 whole entry, looked up, the tested form may be a part): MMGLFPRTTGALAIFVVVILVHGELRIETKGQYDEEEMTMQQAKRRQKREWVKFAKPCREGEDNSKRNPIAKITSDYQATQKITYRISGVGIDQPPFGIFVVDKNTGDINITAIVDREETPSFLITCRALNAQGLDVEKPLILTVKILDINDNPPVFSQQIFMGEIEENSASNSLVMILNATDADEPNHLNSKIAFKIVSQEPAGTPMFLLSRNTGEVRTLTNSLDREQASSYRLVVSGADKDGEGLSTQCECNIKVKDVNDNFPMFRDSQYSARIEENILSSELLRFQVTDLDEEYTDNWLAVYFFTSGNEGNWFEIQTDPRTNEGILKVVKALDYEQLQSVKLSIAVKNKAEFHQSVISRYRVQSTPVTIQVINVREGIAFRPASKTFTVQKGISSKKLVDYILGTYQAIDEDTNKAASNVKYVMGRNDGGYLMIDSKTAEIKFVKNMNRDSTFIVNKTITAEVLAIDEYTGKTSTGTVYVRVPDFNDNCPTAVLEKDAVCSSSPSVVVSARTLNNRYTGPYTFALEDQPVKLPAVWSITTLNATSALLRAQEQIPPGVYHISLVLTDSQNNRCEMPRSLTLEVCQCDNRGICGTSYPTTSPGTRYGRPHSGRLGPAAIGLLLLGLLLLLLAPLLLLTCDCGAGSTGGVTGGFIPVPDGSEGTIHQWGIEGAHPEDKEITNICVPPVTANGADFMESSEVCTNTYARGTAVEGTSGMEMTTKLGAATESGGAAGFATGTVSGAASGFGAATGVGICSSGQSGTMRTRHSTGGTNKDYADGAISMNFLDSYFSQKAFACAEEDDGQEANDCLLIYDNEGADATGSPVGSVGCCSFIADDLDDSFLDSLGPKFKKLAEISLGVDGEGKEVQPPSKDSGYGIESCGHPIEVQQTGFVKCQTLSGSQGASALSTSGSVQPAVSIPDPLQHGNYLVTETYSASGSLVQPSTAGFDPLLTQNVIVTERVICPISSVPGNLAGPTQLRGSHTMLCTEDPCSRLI
PolyA inhibitor: polyadenylation inhibitors in yeast reporter cells, primary screen, luminescence, S. cerevisiae; activity score, % at 12 µM; S. cerevisiae SKY197-pL101 polyadenylation reporter, beta-gal luminescence; efflux-impaired pdr1/pdr3 knockout yeast; score 100 = 6 SD above DMSO; 300,000 tested, 0.02% active;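 active means lowest replicate activity score at least 50, where 100 means six control SD above control mean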;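 further: yeast exposed to compound for 9 h at 30 °C; higher score means more reporter readthrough which indicates perturbed polyadenylation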
NLRP3 yeast inh: NALP3 inflammasome inhibitors in reconstituted yeast, primary screen, luminescence, uHTS. Yeast reconstituted NLRP3/ASC/caspase-1, beta-gal luminescence, 24 h. 330,000 tested, 0.39% active. inhibition, % at 10 µM. AID 2825, 2010;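 active means inhibition of 50% or more; inactive means inhibition below 50%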;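 further: plate controls were induced DMSO wells for no effect and uninduced yeast grown without galactose for full effect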
NALP1 yeast inh: NALP1 inflammasome inhibitors in reconstituted yeast, colorimetric, S. cerevisiae, triplicate retest. S. cerevisiae NALP1/ASC/caspase-1 growth, X-gal OD620, 72 h. inhibition, % at 10 µM. 280,000 tested, 0.61% active; in the data active means inhibition mostly above about 24%, no sharp cut-off; inactive means mostly below about 32%
Arrestin-AP2 inh: inhibitors of beta-arrestin/AP2 binding, primary screen, biochemical, GPCR trafficking, flow cytometry. 340,000 tested, 0.31% active. inhibition, % at 10 µM. AID 504490, 2011. FITC-arrestin peptide / GST-AP2 beads; AP2 beta2 appendage carries R879A mutation. beta-arrestin 1 C-terminal peptide binding to AP2 beta2-adaptin appendage (human);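 active means inhibition above a set limit, near 3 SD of compounds lacking own fluorescence, cut at about 54% in these data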;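 further: plate controls were DMSO wells for no effect and 5 µM unlabelled arrestin peptide for full effect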
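Material – GST-tagged AP2 beta2-adaptin appendage (R879A) on 4 µm glutathione beads · Probe or stimulus – fluorescein-tagged arrestin peptide at 50 nM final · Timing – 12 min plus 1 h, RT · Detection – bead flow cytometry, FITC channel · Read-out basis – inhibition as reduced fluorescein signal on beads, percent · Medium – PBS plus Tween 20 (0.05%) and BSA (0.1%)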
NALP3 confirm: NALP3 inhibitors retested in yeast, confirmation, luminescence, single concentration; shares compounds with NLRP3 yeast inh; yeast expressing human NALP3; inhibition, % at 10 µM; 1,300 tested, 81% active; AID 435006, 2010; in the data active means inhibition above about 48%
Casp1 ASC ctr: CASP1-PYCARD signaling inhibition in yeast, confirmatory test, counterassay for NLRP3 inhibitor program, one-dose. shares compounds with NLRP3 yeast inh. AID 488784, 2010. 1,000 tested, 66% active. yeast expressing Caspase-1-ASC, luminescence counter screen. inhibition, % at 10 µM
NALP3 retest: NALP3 inhibitors in yeast, repeat test, confirmation, luminescence, single concentration, retest. shares compounds with NLRP3 yeast inh. yeast expressing human NALP3, luminescence read-out. inhibition, % at 10 µM. 1,000 tested, 53% active. AID 488794, 2010
* hit, by the source's call; ? = inconclusive; · = no result shown. Sampled rows, rich in hits. Any-hit rate of the full collection: about 4.6%. Unless noted, no stated cut-off is given here; in the data, active means inhibition above about 50%; inactive means the rest.

SMILES | ALR inh | DSG3 Ab inh | PolyA inhibitor | NLRP3 yeast inh | NALP1 yeast inh | Arrestin-AP2 inh | NALP3 confirm | Casp1 ASC ctr | NALP3 retest
Cc1cc(C(F)(F)F)nc2c(Cl)c(C(C)(C)C)nn12 | 4.2 | 103.2 | 0.7 | 1.4 | 9.3 | 34.9 | · | · | ·
CCCOc1ccc(C(=O)OCC(=O)c2c(N)n(C)c(=O)n(C)c2=O)cc1OCC | -1.3 | 102.5 | -4.7 | 14.2 | -6.4 | 16.6 | · | · | ·
O=C(COc1ccccc1Cc1ccccc1)Nc1cccnc1 | 1.6 | 102.2 | · | 22.8 | · | 20.8 | · | · | ·
Cn1c(CNC(=O)CCNC(=O)c2ccccc2)cc(=O)n(C)c1=O | -0.4 | 101.4 | -8.3 | 2.5 | 9.9 | -1.3 | · | · | ·
Cc1ccnc(N=O)c1 | · | 100.6 | · | · | · | -8.0 | · | · | ·
O=S1(=O)C=C(Sc2nc3ccccc3s2)c2ccccc21 | 41.6 | · | -19.6 | 62.1* | 12.0 | · | 63.5* | 86.3* | 59.0*
O=C(NC1CCCN(CCc2ccccc2)C1)C1CCCC1 (stereo unspecified) | 0.3 | 112.2 | -1.4 | 19.9 | -1.3 | 45.4 | · | · | ·
COc1ccc(Sc2cc(C(F)(F)F)nc(-c3ccccn3)n2)cc1 | 30.3 | 102.2 | 17.3 | 51.4* | 5.8 | 9.8 | 64.4* | 54.8* | 45.4
O=C(Nc1ccc(-c2cn3ccccc3n2)cc1)c1cccs1 | -2.7 | 81.8 | -30.2 | 56.8* | 0.2 | 7.2 | 75.8* | 72.0* | 61.9*
Cc1[nH]c2ccccc2c1C(=O)/C=C\c1ccccc1Cl | -1.7 | 99.6 | -18.9 | 53.0* | · | -4.1 | -20.0 | · | ·
N#CC(C(N)=O)=C1CCCCC1 | -0.6 | 97.2 | 0.9 | 4.3 | 10.0 | 43.6 | · | · | ·
CCN(CC)C(=S)SCC(=O)c1ccc(Br)cc1 | 48.2 | 96.0 | -43.4 | 55.2* | 29.0 | 13.6 | 63.6* | · | ·
COc1ccc(NC(=O)CN(C)CC(=O)Nc2sc3c(c2C#N)CCC3)cc1 | · | · | · | 5.8 | · | -10.4 | · | · | ·
O=C(Nc1ccc2nc3n(c(=O)c2c1)CCCCC3)c1cc([N+](=O)[O-])ccc1F | 4.9 | 113.8 | -25.0 | 62.7* | 26.6 | 17.8 | 80.1* | 69.2* | 56.2*
COC(=O)c1cc(C(=O)c2cccc(Cl)c2Cl)cn1C | · | 99.6 | -20.0 | 60.8* | 4.1 | 8.2 | 73.2* | 63.2* | 46.1
CC(C)CNS(=O)(=O)c1ccc(Br)cc1N1CCC[C@@H]1CO | · | 101.1 | · | · | · | 2.9 | · | · | ·
Cc1ccc(-n2ncc3c2CCCC3NC(=O)CCCN2CCCC2=O)cc1C (stereo unspecified) | 3.3 | 97.6 | -16.3 | -1.3 | 7.9 | 19.0 | · | · | ·
COc1cc(C=O)c(Br)cc1OCC(=O)NCCc1ccccc1 | -0.1 | 103.3 | -0.7 | -112.1 | -11.6 | 17.8 | -19.2 | · | ·
O=C(NC1CCCCC1)N(CCN1CCOCC1)Cc1cc2cc3c(cc2[nH]c1=O)OCCO3 | -9.9 | 103.0 | 0.8 | 12.4 | 4.6 | 0.7 | · | · | ·
Cc1cccc(NC(=O)CNC(=O)c2ccc(S(=O)(=O)NCc3ccco3)cc2)c1C | · | 95.0 | · | · | · | · | · | · | ·
CC(=O)Nc1ccc(S(=O)(=O)c2cc(O)ccc2O)cc1 | ? | 108.1 | -7.1 | 9.3 | 2.9 | 0.5 | · | · | ·
COC(=O)c1ccc(NC(=O)c2ccc(F)cc2)o1 | 27.3 | · | -1.3 | 10.9 | -7.1 | -14.1 | · | · | ·
NS(=O)(=O)c1ccc(NC(=O)COC(=O)C2CCCCC2)cc1 | -0.4 | 91.9 | 13.7 | 7.1 | -0.2 | -4.9 | · | · | ·
COc1ccc(OC)c(NC(=O)Cc2coc3ccc(C)cc23)c1 | -3.4 | 86.9 | -3.6 | 44.9 | 7.6 | -7.6 | · | · | ·
CSCCC(C)N1CCC(Oc2ccc(C(=O)NCc3ccccn3)cc2)CC1 (stereo unspecified) | · | 100.8 | · | · | · | · | · | · | ·
SMILES | ALR inh | DSG3 Ab inh | PolyA inhibitor | NLRP3 yeast inh | NALP1 yeast inh | Arrestin-AP2 inh | NALP3 confirm | Casp1 ASC ctr | NALP3 retest
COc1ccccc1-c1cc(C(=O)NC2CCCC2)no1 | -2.3 | 102.4 | -5.8 | 52.7* | 21.2 | -5.7 | 49.7* | 50.0* | 49.2
COc1ccccc1NC(=O)Cn1nnc(-c2ccccc2NS(=O)(=O)c2ccccc2)n1 | 1.6 | 132.2 | -7.9 | -13.1 | 4.2 | 12.1 | · | · | ·
COc1ccc2oc(=Nc3cccc(F)c3)c(C(N)=O)cc2c1 | 0.3 | 96.1 | 3.4 | 50.2* | 1.8 | -8.4 | 61.9* | 63.4* | 39.1
CC(=O)N(/N=C1\Sc2ccccc2C1=O)c1cccc(C)c1 | · | 110.2 | -17.9 | 53.7* | 17.3 | 1.1 | 64.2* | 29.6 | 30.1
CCCn1nnc(NC(=O)c2cccc(Cl)c2)n1 | -29.2 | 109.8 | -1.4 | 10.3 | 20.5 | 2.6 | · | · | ·
CCOC(=O)Cc1csc(SCC(=O)NC2CCCC2)n1 | · | 93.4 | · | 17.4 | · | 32.3 | · | · | ·
O=C(c1csc2c1CCCC2)N1CCN(c2cccc(C(F)(F)F)c2)CC1 | -24.1 | · | 9.3 | -109.5 | -6.9 | 8.3 | 5.1 | · | ·
CN1CCc2nc3ccc(Cl)cc3c(-c3ccccc3Cl)c2C1 | -32.2 | · | 2.1 | 56.8* | 41.3 | 9.8 | 57.5* | 42.4 | 41.1
Cc1cccc(C)c1NC1=NCCCCC1 | -1.1 | 103.8 | 2.2 | 8.7 | -4.9 | 18.1 | · | · | ·
CCOC(=O)c1cnn(-c2cc(C)cc(C)c2)c1N | 28.1 | 102.9 | -3.9 | 50.0 | 6.0 | 6.9 | 69.9* | 57.1* | 57.5*
CN(C)c1ncc(CN2CCC(CO)(CCCc3ccccc3)CC2)s1 | -3.7 | 101.4 | 7.4 | 70.0* | 5.7 | 18.4 | 25.4 | · | ·
O=C(O)c1cccc(NC(=O)c2ccc3c(c2)C(=O)N(C2CCCCC2)C3=O)c1 | 18.8 | 101.0 | 8.0 | 1.7 | 9.9 | -1.8 | · | · | ·
COc1cccc(NC(=S)N2CCN(c3ccccn3)CC2)c1 | -4.7 | 100.1 | 11.8 | -5.6 | 22.6 | 1.5 | · | · | ·
Cc1cc2ccccn2c1C(=O)c1ccccc1Br | · | 103.3 | -20.3 | 57.4* | 10.3 | 0.0 | 54.6* | 50.5* | 45.1
Cc1ccc(NC(=O)c2nc(S(=O)(=O)Cc3ccccc3)ncc2Cl)cc1 | 1.2 | 141.7 | -72.8 | 55.2* | -11.6 | 44.1 | 68.2* | 49.8 | 53.0*
Cc1ccc(NC(=O)c2cccc(S(=O)(=O)N3CCN(c4ccccc4)CC3)c2)nc1 | · | 101.1 | 1.9 | 11.6 | · | -0.7 | · | · | ·
